According to ChEMBL document CHEMBL3763093, “The molecular structure of thio-ether fatty acids influences PPAR-dependent regulation of lipid metabolism” (Bioorg Med Chem, 2016):
The source made the active and inactive calls. No cut-off for these calls is given here.

What was measured:
[1] = Effect on fatty acid composition in human myotubes assessed as intracellular TTA level at 10 uM after 96 hrs; assay type: functional
How it was run: (§1)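 Differentiated human myotubes (7 days) treated 96 h with 10 or 30 μM compound or DMSO 0.1% (two controls). Cells washed, harvested, lipids extracted and methylated (methanol, sulfuric acid, 90 °C, 1 h); FA methyl esters quantified by GC with C21:0 internal standard, peaks confirmed by standards and GC/MS; values as mol % of intracellular fatty acids.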

[2] = Effect on fatty acid composition in human myotubes assessed as intracellular tTTA level at 10 uM after 96 hrs; assay type: functional; how it was run: as §1
[3] = Effect on fatty acid composition in human myotubes assessed as intracellular SFA level at 10 uM after 96 hrs (Rvb= 36.16%); assay type: functional; how it was run: as §1
[4] = Effect on fatty acid composition in human myotubes assessed as intracellular MUFA level at 10 uM after 96 hrs (Rvb= 41.04%); assay type: functional; how it was run: as §1
[5] = Effect on fatty acid composition in human myotubes assessed as intracellular PUFA n-3 level at 10 uM after 96 hrs (Rvb= 7.47%); assay type: functional; how it was run: as §1
[6] = Effect on fatty acid composition in human myotubes assessed as intracellular PUFA n-6 level at 10 uM after 96 hrs (Rvb= 13.41%); assay type: functional; how it was run: as §1
[7] = Effect on fatty acid composition in human myotubes assessed as intracellular PUFA n-9 level at 10 uM after 96 hrs (Rvb= 1.78%); assay type: functional; how it was run: as §1
[8] = Effect on fatty acid composition in human myotubes assessed as intracellular TTA level at 30 uM after 96 hrs; assay type: functional; how it was run: as §1
[9] = Effect on fatty acid composition in human myotubes assessed as intracellular tTTA level at 30 uM after 96 hrs; assay type: functional; how it was run: as §1
[10] = Effect on fatty acid composition in human myotubes assessed as intracellular SFA level at 30 uM after 96 hrs (Rvb= 36.16%); assay type: functional; how it was run: as §1
[11] = Effect on fatty acid composition in human myotubes assessed as intracellular MUFA level at 30 uM after 96 hrs (Rvb= 41.04%); assay type: functional; how it was run: as §1
[12] = Effect on fatty acid composition in human myotubes assessed as intracellular PUFA n-3 level at 30 uM after 96 hrs (Rvb= […]); assay type: functional; how it was run: as §1
[13] = Effect on fatty acid composition in human myotubes assessed as intracellular PUFA n-6 level at 30 uM after 96 hrs (Rvb= 13.41%); assay type: functional; how it was run: as §1
[14] = Effect on fatty acid composition in human myotubes assessed as intracellular PUFA n-9 level at 30 uM after 96 hrs (Rvb= 1.78%); assay type: functional; how it was run: as §1
[15] = Effect on fatty acid composition in human myotubes assessed as change in intracellular SFA level at 10 uM after 96 hrs relative to DMSO control; assay type: functional; how it was run: as §1
[16] = Effect on fatty acid composition in human myotubes assessed as change in intracellular SFA level at 30 uM after 96 hrs relative to DMSO control; assay type: functional; how it was run: as §1
[17] = Effect on fatty acid composition in human myotubes assessed as change in intracellular MUFA level at 10 uM after 96 hrs relative to DMSO control; assay type: functional; how it was run: as §1
[18] = Effect on fatty acid composition in human myotubes assessed as change in intracellular MUFA level at 30 uM after 96 hrs relative to DMSO control; assay type: functional; how it was run: as §1
[19] = species: Homo sapiens; assay: Effect on intracellular [14C]oleic acid uptake in human myotubes at 10 to 30 uM preincubated for 96 hrs followed by substrate addition incubated for 4 hrs by liquid scintillation analysis; assay type: functional, cell-based
How it was run: (§2)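 Myotubes differentiated 7 days were pretreated 96 h with 10 or 30 μM compound, 10 nM GW501516 or DMSO 0.1%, then given [1-14C]oleic acid (0.5 μCi/mL, 100 μM) in DPBS with HEPES 10 mM and L-carnitine 1 mM, 4 h at 37 °C. Trapped CO2 and cell-associated label counted by scintillation; uptake = CO2 + CA; Bradford protein; % of DMSO basal; n = 8–15.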

[20] = target: T1, Peroxisome proliferator-activated receptor (Homo sapiens) (UniProt P37231+Q07869+Q03181); assay: Agonist activity at PPAR in human myotubes assessed as ANGPTL4 mRNA expression at 30 uM after 96 hrs by qPCR analysis relative to control
How it was run: (§3)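 Myotubes from satellite cells of abdominal muscle biopsies of healthy donors, differentiated 7 days, then exposed 96 h to test lipids (30 μM) vs DMSO 0.1%. Total RNA isolated (RIN ≥7), reverse transcribed, real-time PCR with gene-specific primers; expression expressed relative to DMSO control.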

[21] = target: T1, Peroxisome proliferator-activated receptor (Homo sapiens); assay: Agonist activity at PPAR in human myotubes assessed as FABP3 mRNA expression at 30 uM after 96 hrs by qPCR analysis relative to control; how it was run: as §3
[22] = target: T1, Peroxisome proliferator-activated receptor (Homo sapiens); assay: Agonist activity at PPAR in human myotubes assessed as CD36 mRNA expression at 30 uM after 96 hrs by qPCR analysis relative to control; how it was run: as §3
[23] = target: T1, Peroxisome proliferator-activated receptor (Homo sapiens); assay: Agonist activity at PPAR in human myotubes assessed as CPT1A mRNA expression at 30 uM after 96 hrs by qPCR analysis relative to control; how it was run: as §3
[24] = Effect on protein level in human myotubes at 10 to 30 uM; assay type: ADME
[25] = Effect on total fatty acid level in human myotubes assessed as per mg of protein at 10 to 30 uM; assay type: ADME
[26] = Effect on fatty acid composition in human myotubes assessed as intracellular dTTA level at 10 uM after 96 hrs; assay type: functional; how it was run: as §1
[27] = Effect on fatty acid composition in human myotubes assessed as intracellular dTTA level at 30 uM after 96 hrs; assay type: functional; how it was run: as §1
[28] = Effect on fatty acid composition in human myotubes assessed as intracellular SFA level at 10 uM after 96 hrs (Rvb= 31.41%); assay type: functional; how it was run: as §1
[29] = Effect on fatty acid composition in human myotubes assessed as intracellular MUFA level at 10 uM after 96 hrs (Rvb= 49.95%); assay type: functional; how it was run: as §1
[30] = Effect on fatty acid composition in human myotubes assessed as intracellular PUFA n-3 level at 10 uM after 96 hrs (Rvb= 5.16%); assay type: functional; how it was run: as §1
[31] = Effect on fatty acid composition in human myotubes assessed as intracellular PUFA n-6 level at 10 uM after 96 hrs (Rvb= 11.46%); assay type: functional; how it was run: as §1
[32] = Effect on fatty acid composition in human myotubes assessed as intracellular PUFA n-9 level at 10 uM after 96 hrs (Rvb= 1.89%); assay type: functional; how it was run: as §1
[33] = Effect on fatty acid composition in human myotubes assessed as intracellular SFA level at 30 uM after 96 hrs (Rvb= 31.41%); assay type: functional; how it was run: as §1
[34] = Effect on fatty acid composition in human myotubes assessed as intracellular MUFA level at 30 uM after 96 hrs (Rvb= 49.95%); assay type: functional; how it was run: as §1
[35] = Effect on fatty acid composition in human myotubes assessed as intracellular PUFA n-3 level at 30 uM after 96 hrs (Rvb= 5.16%); assay type: functional; how it was run: as §1
[36] = Effect on fatty acid composition in human myotubes assessed as intracellular PUFA n-6 level at 30 uM after 96 hrs (Rvb= 11.46%); assay type: functional; how it was run: as §1
[37] = Effect on fatty acid composition in human myotubes assessed as intracellular PUFA n-9 level at 30 uM after 96 hrs (Rvb= 1.89%); assay type: functional; how it was run: as §1
[38] = species: Homo sapiens; assay: Induction of fatty acid oxidation in human myotubes using [14C]oleic acid as substrate preincubated for 96 hrs followed by substrate addition incubated for 4 hrs by liquid scintillation analysis; assay type: functional; how it was run: as §2

With `CCCCCCC#CCCCCCCSCC(=O)O` the Activity [1] was 0.06 mol%, the Activity [2] was 3.01 mol% and the Activity [3] was 38.85 mol%. The Activity [4] was 36.3 mol%, the Activity [5] was 8.41 mol% and the Activity [6] was 13.93 mol%. The Activity [7] was 1.32 mol%, the Activity [8] was 0.32 mol% and the Activity [9] was 11.34 mol%. It also gave an Activity [10] of 36.3 mol%, an Activity [11] of 32.32 mol% and an Activity [12] of 7.09 mol%. For the same compound, the Activity [13] was 11.63 mol%, the Activity [14] was 0.87 mol% and the Activity [15] was 2.2%. The Activity [16] was 0.7%, the Activity [17] was -11.6% and the Activity [18] was -21.3%. The Activity [19] was “inactive”, the fold change (FC) [20] was 35 and the Activity [21] was “Active”. The Activity [22] was “Active”, the fold change (FC) [23] was under 10 and the Activity [24] was “Non-toxic”. For the same compound, the Activity [25] was “Non-toxic”.

For `CCCCCCCCCCCCCCSCC(=O)OC[C@H](COP(=O)([O-])OCC[N+](C)(C)C)OC(=O)CSCCCCCCCCCCCCCC` [PHOSPHATIDYLCHOLINE], the Activity [1] was 5.5 mol%, the Activity [26] was 0.17 mol% and the Activity [3] was 35.14 mol%. The Activity [4] was 37.48 mol%, the Activity [5] was 6.98 mol% and the Activity [6] was 12.71 mol%. It also gave an Activity [7] of 1.88 mol%, an Activity [8] of 5.9 mol% and an Activity [27] of 0.34 mol%. For the same compound, the Activity [10] was 31.79 mol%, the Activity [11] was 39.28 mol% and the Activity [12] was 7.3 mol%. The Activity [13] was 13.31 mol%, the Activity [14] was 1.95 mol% and the Activity [15] was -2.5%. For the same compound, the Activity [16] was -11.8%, the Activity [17] was -8.8% and the Activity [18] was -4.4%. For the same compound, the Activity [19] was “inactive”, the Activity [20] was “inactive” and the Activity [21] was “inactive”. The Activity [22] was “inactive”, the Activity [23] was “inactive” and the Activity [24] was “Non-toxic”. The Activity [25] was “Non-toxic”.

With `CCCCCCC#CCCCCCCSCC(=O)OC[C@@H](O)COP(=O)([O-])OCC[N+](C)(C)C` the Activity [1] was 0.43 mol%, the Activity [2] was 2.16 mol% and the Activity [8] was 1.02 mol%. It also gave an Activity [9] of 4.15 mol%, an Activity [28] of 32.02 mol% and an Activity [29] of 46.19 mol%. The Activity [30] was 5.18 mol%, the Activity [31] was 12.4 mol% and the Activity [32] was 1.48 mol%. It also gave an Activity [33] of 33.52 mol%, an Activity [34] of 40.64 mol% and an Activity [35] of 5.68 mol%. For the same compound, the Activity [36] was 13.42 mol%, the Activity [37] was 1.41 mol% and the Activity [15] was 0.7%. The Activity [16] was 4.5%, the Activity [17] was -21.3% and the Activity [18] was -13.1%. The Activity [38] was “Dose-dependent effect”, the Activity [19] was “inactive” and the fold change (FC) [20] was 25. For the same compound, the Activity [21] was “Active”, the Activity [22] was “Active” and the fold change (FC) [23] was under 7. The Activity [24] was “Non-toxic” and the Activity [25] was “Non-toxic”.
